Screening data: PubChem BioAssay, several laboratories
A selection: hits, their analogues and other compounds. The true share with any hit is near 2.3%.
HNF4A DNA FP – change in binding of human HNF4 alpha to DNA; P41235; HNF4a-FITC DNA binding, fluorescence polarization, 1 h; activity change, % at 10 µM; 360,000 tested, 0.3% active; AID 1224865; in the data active means activity change above about 30%, passing the limit was not always enough
Target sequence (P41235 whole entry, looked up): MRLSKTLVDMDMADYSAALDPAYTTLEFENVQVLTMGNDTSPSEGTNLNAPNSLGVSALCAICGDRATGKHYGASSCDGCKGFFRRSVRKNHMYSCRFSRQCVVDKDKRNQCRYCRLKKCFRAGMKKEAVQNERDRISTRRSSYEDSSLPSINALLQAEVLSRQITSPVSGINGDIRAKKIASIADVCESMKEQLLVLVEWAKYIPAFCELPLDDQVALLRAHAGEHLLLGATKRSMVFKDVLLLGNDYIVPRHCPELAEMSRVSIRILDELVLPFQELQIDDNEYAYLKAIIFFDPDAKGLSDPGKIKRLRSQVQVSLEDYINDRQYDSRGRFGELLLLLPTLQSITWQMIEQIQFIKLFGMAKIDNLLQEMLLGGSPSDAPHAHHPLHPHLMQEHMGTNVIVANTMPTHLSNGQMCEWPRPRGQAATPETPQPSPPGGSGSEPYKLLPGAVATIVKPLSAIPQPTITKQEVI
Rpn11 inh – inhibitors of human proteasome Rpn11. 360,000 tested, 0.59% active. O00487. inhibition, % at 20 µM. human 26S proteasome, Ub4-pepOG fluorescence polarization; 20S core pre-blocked with epoxomicin;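 active means inhibition at 20 µM, scaled to each plate's controls, above about 33%, limit read from the data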
CSN inh – CSN deneddylation inhibition. inhibition, % at 12.5 µM. AID 651999. Purified CSN, SCF-Nedd8-OG deneddylation, fluorescence polarization. 360,000 tested, 0.38% active;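 active means pattern-corrected inhibition above about 35%, with an unprinted fluorescence ratio check between 0.5 and 1.5, limit read from the data, passing the limit was not always enough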
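Test system: purified human Csn5 enzyme expressed in HEK293T cells. Amount: 0.24 nM enzyme. Reagent: SCFSkp2-Nedd8OG substrate at 10 nM final. Schedule: 90 min incubation of compound, enzyme and substrate at room temperature. Detection: fluorescence polarization. Read-out: % inhibition of substrate cleavage by Csn5.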
Myeloid diff MLP – compounds promoting myeloid differentiation. 360,000 tested, 1% active. ER-HoxA9 myeloid progenitors, lysozyme-GFP differentiation, flow cytometry. calls only at 10 µM;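 active means normalized GFP-positive differentiation at or above the plate's own cutoff, the solvent-only control mean plus 3 SD; inconclusive means no clear call, values can overlap the other calls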;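 further: cells exposed to compound for four days before flow analysis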
TPT1 inh – blocks Candida albicans tRNA 2'-phosphotransferase | recombinant caTPT1, FP RNA substrate dephosphorylation | 300,000 tested, 0.81% active | AID 1962 | inhibition, % at 5 µM;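 active means inhibition above the mean of all tested compounds plus 3 SD, set per screening campaign, cut at about 24% in these data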
Rpn11 inh conf – confirmation of human proteasome Rpn11 inhibitors; shares compounds with Rpn11 inh; purified human 26S proteasome, Ub4-pepOG fluorescence polarization; proteasome pretreated with epoxomicin; inhibition, % at 20 µM; 1,900 tested, 29% active
MMP-2 inh – blocks human MMP-2, flagging nonselective RPN11 hits; shares compounds with Rpn11 inh; recombinant MMP-2, FRET peptide cleavage fluorescence; inhibition, % at 20 µM; 1,900 tested, 4% active; AID 602330;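 further: human MMP-2 activated beforehand with APMA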
Thrombin inh – thrombin (bovine) inhibition counter-screen | shares compounds with Rpn11 inh | bovine thrombin cleavage of Ub4-pepOG, fluorescence polarization | inhibition, % at 20 µM | 1,900 tested, 13% active | AID 602333;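 active means mean inhibition at least 40% at 20 µM, or signal 3 deviations below plate average, so some actives read negative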
A number is an active result; 0 = inactive; ? = inconclusive; - = no result shown; + = active, no number. Unless noted, no stated cut-off is given here; in the data, active means inhibition above about 40%; inactive means the rest.

SMILES | HNF4A DNA FP | Rpn11 inh | CSN inh | Myeloid diff MLP | TPT1 inh | Rpn11 inh conf | MMP-2 inh | Thrombin inh
NCCCC[C@@H]1NC(=O)c2cc([N+](=O)[O-])cc(I)c2SC[C@@H](C(N)=O)NC(=O)[C@H](Cc2ccc(O)cc2)NC1=O | 0 | 44 | 0 | 0 | 0 | 0 | 0 | 0
Cn1c(=O)n(C)c2cc(/C=N/NC(=O)c3ccncc3)ccc21 | - | - | - | - | 0 | - | - | -
O=C(NN1C(=O)/C(=C/c2cccs2)SC1=S)c1cccnc1 | 0 | 42 | 0 | 0 | 0 | 0 | 0 | 0
COc1ccc(NC(=O)c2cc(-c3sc(NC(=O)c4ccccc4)nc3C)n(-c3ccc(Br)cc3)n2)cc1 | 0 | - | 0 | 0 | - | - | - | -
Cc1nn(-c2ccccc2)c(Cl)c1/C=C1\SC(=S)NC1=O | 0 | 48 | 0 | - | 0 | 0 | 0 | 0
Cc1ccccc1OCC(=O)Nc1ccccc1CO | 0 | 0 | 0 | 0 | 0 | - | - | -
COc1cc(/C=C2/SC(=Nc3ccc(O)cc3)NC2=O)ccc1O | 0 | 76 | 0 | 0 | 0 | 70 | 0 | 64
O=C(c1ccc(Cl)cc1)c1cn[nH]c1-c1ccccc1O | 0 | + | 0 | 0 | 0 | 0 | 0 | 0
Cn1ncc(Cl)c1C(=O)Nc1cc(C(F)(F)F)ccc1F | 0 | + | 0 | 0 | 0 | 0 | 0 | 0
O=C(/C(=C(\[O-])c1ccccc1)[n+]1ccc2ccccc2c1)c1ccccc1 | 0 | 43 | 0 | + | 0 | 0 | 0 | 0
C#CCn1c(=NC(=O)c2cc(-c3cccs3)nc3ccccc23)sc2cc(S(N)(=O)=O)ccc21 | 0 | 70 | 0 | 0 | 0 | 0 | 0 | 0
O=C(O)c1ccc(COc2ccccc2C=C2C(=O)c3ccccc3C2=O)cc1 | 0 | 46 | 0 | + | 0 | 66 | 0 | 0
CCOC(=O)c1c(-n2c(C)cc(C=O)c2C)sc2c1CCCC2 | 0 | 0 | 0 | 0 | 0 | - | - | -
O=C(Cn1c2ccccc2c(=O)c2ccccc21)N/N=C/c1cc([N+](=O)[O-])ccc1N1CCCCCC1 | 0 | + | 0 | 0 | 0 | 0 | 0 | 0
O=C(COC(=O)/C=C/c1cccc(Cl)c1Cl)Nc1ccc2[nH]c(=O)[nH]c2c1 | 0 | 0 | 0 | 0 | - | - | - | -
COc1cc(C#Cc2ccc3cc(CCO)oc(=O)c3c2)cc(OC)c1 | 0 | 0 | 0 | 0 | - | - | - | -
Cc1ccc(Nc2c(-c3ccc(N4CCOCC4)cc3)nc3ncccn23)c(C)c1 | 0 | 0 | 0 | 0 | 0 | - | - | -
OC(c1cccnc1)c1nc(-c2cccc(F)c2)cs1 (stereo not drawn) | 0 | 0 | 0 | 0 | - | - | - | -
COc1ccc(C#Cc2ccc3c(c2)O[C@@H](CN(C)C(=O)Nc2cccc(OC)c2)[C@H](C)CN([C@@H](C)CO)S3(=O)=O)cc1 | 0 | 47 | 0 | 0 | - | 41 | 0 | 0
CN(CC(=O)NCc1ccc(F)cc1)CC(=O)Nc1ccc(Cl)c(C(F)(F)F)c1 | 0 | 0 | 0 | 0 | 0 | - | - | -
Nc1nc(SCc2nc3scc(-c4ccccc4)c3c(=O)[nH]2)n[nH]1 | 0 | 0 | 0 | 0 | 0 | - | - | -
O=C(NC1CCCCC1)c1ccc2snnc2c1 | 0 | 0 | 0 | 0 | 0 | - | - | -
CCc1ccccc1NC(=O)CN1C(=O)C2CCCN2c2ncc(Cl)cc21 (stereo not drawn) | 0 | 41 | 0 | 0 | 0 | 0 | 0 | 0
Cc1ccc(-c2cc3c(N=O)c4ccccc4c-3n[nH]2)cc1 | 0 | 69 | 0 | 0 | 0 | 0 | 0 | 0
COc1cc2c(cc1OC)CN(CC(=O)Nc1ccccc1C(=O)NCc1ccccc1)CC2 | 0 | 0 | 0 | - | 0 | - | - | -
SMILES | HNF4A DNA FP | Rpn11 inh | CSN inh | Myeloid diff MLP | TPT1 inh | Rpn11 inh conf | MMP-2 inh | Thrombin inh
CCCc1cc(=O)[nH]c(SCC(=O)Nc2cccc3ccccc23)n1 | 0 | 0 | 0 | - | 0 | - | - | -
Cc1ccccc1NC(=S)Nc1cccc2cnccc12 | 0 | 0 | 0 | 0 | 0 | - | - | -
N#CC1(NC(=O)COC(=O)C2CCN(S(=O)(=O)c3ccc4c(c3)OCCO4)CC2)CCCCC1 | 0 | 0 | 0 | 0 | - | - | - | -
Cc1ccnc(NS(=O)(=O)c2ccc(NC(=O)c3cc(-c4ccc(Br)cc4)nc4ccccc34)cc2)n1 | 0 | 38 | 0 | 0 | 0 | 0 | 0 | 0
NC(=O)C(=O)N/N=C/c1c2ccccc2cc2ccccc12 | 0 | 41 | 0 | ? | 0 | 0 | 0 | 0
Cc1cc(C)c(-c2nc3ccccc3s2)[nH]1 | 0 | 60 | 0 | + | 0 | 0 | 0 | 0
CC(C)CCNC(=O)[C@@H](Cc1ccccc1)NC(=O)CC[C@H]1O[C@@H](n2ccc(=O)[nH]c2=O)[C@H](O)[C@@H]1O | 0 | 0 | 0 | 0 | - | - | - | -
O=C(COc1ccc(/C=N/NC(=O)c2cc3ccccc3o2)cc1Cl)Nc1ccccc1 | 45 | + | 120 | 0 | 0 | 0 | 0 | 0
CCCCc1ccc(NC(=O)CSc2nc(=O)n(CCCN3CCOCC3)c3c2CCC3)cc1 | 0 | 0 | 0 | 0 | 0 | - | - | -
Cc1c(CCOC(=O)CC23CC4CC(CC(C4)C2)C3)sc[n+]1CC(=O)c1ccccc1 | 0 | 0 | 0 | 0 | 0 | - | - | -
CN(C)S(=O)(=O)c1cccc(NC(=O)c2cc3c(=O)n4ccccc4nc3s2)c1 | 0 | 85 | 0 | 0 | 0 | 0 | 0 | 0
O=C1Nc2ccccc2OCc2c1cccc2[N+](=O)[O-] | 0 | 34 | 0 | 0 | 0 | 0 | 0 | 0
Oc1[nH]c2ccccc2c1N=Nc1nc2ccccc2s1 | 0 | 39 | 0 | 0 | 0 | 0 | 0 | 0
Cc1ccc(C(=O)OCC(=O)N(C)c2ccccc2)c(C)c1 | 0 | 0 | 0 | 0 | 0 | - | - | -
O=S1(=O)C[C@@H](N2CCC(Cc3ccccc3)CC2)[C@H](COCc2ccccc2)N1 | 0 | 0 | 0 | 0 | - | - | - | -
COC(=O)c1ccc(C23CC4(C2)[C@H](CN(Cc2cccnc2)[C@@H]4c2ccccc2)C3c2ccccc2)cc1 (stereo partly drawn) | 0 | 44 | 0 | 0 | 0 | 0 | 0 | 0
COc1cc(-c2nnc(SCC(=O)Nc3cc(C)on3)n2C)cc(OC)c1O | 0 | 0 | 0 | 0 | 0 | - | - | -
O=c1c2ccccc2nc2ccc(NCc3ccco3)nn12 | 0 | 0 | 0 | 0 | 0 | - | - | -
COc1cc(/C=C2\SC(=Nc3ccccc3OC)NC2=O)ccc1O | 0 | 74 | 0 | 0 | 0 | 47 | 0 | 51
COc1ccc(N=C2NC(=O)/C(=C/C=C/c3ccccc3)S2)cc1 | 0 | 0 | 0 | 0 | 0 | - | - | -
CCOC(=O)CCCSc1nc2sc3c(c2c(=O)[nH]1)CCC3 | 0 | 0 | 0 | 0 | 0 | - | - | -
COc1cccc(C(=O)CN2C(=O)C(C)(C)Oc3ccc(C(=O)N4CCCCCC4)cc32)c1 | 0 | 163 | 0 | 0 | 0 | 0 | 0 | 0
